Compound activity as filed in PubChem.
Pf Dd2 growth: inhibitors of Plasmodium falciparum Dd2 growth; P. falciparum Dd2 growth, SYBR Green, 72 h; hits give low values; activity change, % at 10 µM; actives 2.3% (n = 94,000); AID 1159554; in the data active means activity change below about -80%
T cruzi growth-1: T. cruzi proliferation inhibition | T. cruzi beta-gal in NIH3T3, GalScreen luminescence, 90 h | inhibition, % at 8.34 µM | actives 5.9% (n = 77,000);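 active means mean inhibition above about 93%, with at least 55% of replicates each passing it, limit read from the data, passing the limit was not always enough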
IDH1 R132H inh: IDH1 R132H (human) inhibition | O75874 | inhibition, % at 10 µM | actives 0.18% (n = 70,000) | IDH1 R132H reductase, diaphorase/resazurin fluorescence, 60 min; in the data active means inhibition above about 34%;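 further: 0% = DMSO and 100% = no enzyme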
GASC1 inh: inhibitors of human demethylase GASC-1 KDM4C; GST-KDM4C 2-372, H3K9me3 peptide, LANCE TR-FRET; inhibition, % at 12.5 µM; Q9H3R0; actives 0.15% (n = 96,000); AID 720574;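 active means mean replicate inhibition above about 25%, with at least 55% of replicates also reaching it, limit read from the data, passing the limit was not always enough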
Target sequence (Q9H3R0 2-372 limits assumed): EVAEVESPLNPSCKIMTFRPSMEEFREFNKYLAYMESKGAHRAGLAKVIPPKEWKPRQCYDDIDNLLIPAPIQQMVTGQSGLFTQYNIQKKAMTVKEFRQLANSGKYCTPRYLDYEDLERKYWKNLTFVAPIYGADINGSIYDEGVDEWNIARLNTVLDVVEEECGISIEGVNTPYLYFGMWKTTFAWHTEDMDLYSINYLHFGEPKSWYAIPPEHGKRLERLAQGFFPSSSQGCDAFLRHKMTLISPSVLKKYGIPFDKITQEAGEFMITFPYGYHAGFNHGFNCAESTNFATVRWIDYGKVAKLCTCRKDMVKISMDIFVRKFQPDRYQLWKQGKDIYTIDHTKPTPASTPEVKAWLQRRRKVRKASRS
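Material: N-terminal GST-fused human GASC-1 (KDM4C) fragment, residues 2-372. Input: 10 nM enzyme. Incubation: enzyme reaction 30 min, then detection 60 min, both room temperature. Doses: one test concentration per compound. Read-out basis: inhibition from TR-FRET ratio decrease. Detection: LANCE TR-FRET, excitation 340 nm, emissions 618 and 671 nm.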
T cruzi growth-2: inhibitors of T. cruzi proliferation; shares compounds with T cruzi growth-1; T. cruzi beta-gal in NIH3T3, GalScreen luminescence, 90 h; inhibition, % at 8.35 µM; actives 72% (n = 5,600);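 active means mean replicate inhibition above about 95% and at least 55% of replicates individually reaching it, limit read from the data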
T cruzi growth-3: blocks T. cruzi growth in NIH3T3 host cells; shares compounds with T cruzi growth-1; T. cruzi beta-gal in NIH3T3, GalScreen luminescence, 90 h; inhibition, % at 2.09 µM; actives 21% (n = 5,600);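 active means mean inhibition above about 95%, with at least 55% of replicates also reaching it, limit read from the data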;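 further: plate controls were neutral control median for no effect and positive control median for full effect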
3T3 cytotox: cytotoxicity in mouse NIH/3T3 fibroblasts. shares compounds with T cruzi growth-1. cytotoxicity (signal decrease), % at 8.35 µM. actives 14% (n = 5,600). NIH/3T3 viability, CellTiter-Glo ATP luminescence, 90 h;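 active means mean signal decrease across replicates above about 35% based on untreated-well scatter, with enough replicates individually passing, limit read from the data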;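 further: 0% = median of neutral control wells and 100% = median of positive control wells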
NIH3T3 tox 2: kills mouse NIH/3T3 fibroblasts. shares compounds with T cruzi growth-1. NIH/3T3 viability, CellTiter-Glo ATP luminescence, 90 h. inhibition, % at 24.9 µM. actives 56% (n = 5,600);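 active means mean loss of cell viability signal at or above a set limit, and enough replicates individually reaching it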;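 further: 0% = median of neutral control wells and 100% = median of positive control wells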
The depositor's hits bear a star. A selection: hits, their analogues and other compounds. The true share with any hit is near 5.8%.

What do the screens show for `COc1cccc(OC)c1C(=O)Nc1ccc(C(=O)NCC2CCCO2)cc1` (stereo unspecified)?
IDH1 R132H inh: 0.1

What do the screens show for `CC1=C(C/C=N/NC(=O)c2ccc(C(=O)NO)cc2)C(C)(C)CCC1`?
IDH1 R132H inh: -0.9

Results for COc1ccc(NC(=O)Nc2ccc3c(c2)C(=O)N([C@H](C)CO)C[C@H](C)[C@@H](CN(C)Cc2ccc(Cl)c(Cl)c2)OCCCC[C@H](C)O3)cc1 ?
Pf Dd2 growth: -18.3; T cruzi growth-1: 123.3*; GASC1 inh: -0.3; T cruzi growth-2: inconclusive; T cruzi growth-3: 115.7*; 3T3 cytotox: 14.0; NIH3T3 tox 2: 7.9

What do the screens show for `O=S(=O)(c1ccccc1)N1CCCCN2[C@H](CO)[C@@H](c3ccc(C#Cc4cccnc4)cc3)[C@H]2C1`?
Pf Dd2 growth: -36.6; T cruzi growth-1: inconclusive; T cruzi growth-2: 109.9*; T cruzi growth-3: 61.8; 3T3 cytotox: 24.9; NIH3T3 tox 2: 78.7*

What do the screens show for `C[C@@H]1CN([C@H](C)CO)C(=O)c2cc(NS(=O)(=O)c3cccs3)ccc2O[C@H]1CN(C)Cc1ccc(-c2ccccc2)cc1`?
Pf Dd2 growth: 0.8; T cruzi growth-1: 19.1; IDH1 R132H inh: 3.7; GASC1 inh: -2.6

Results for CC(=O)Nc1ccc(C(=O)CSc2nc3ccccc3o2)cc1 ?
IDH1 R132H inh: -0.2

What do the screens show for `O=C(Nc1ccccc1)N1CCCCN2[C@H](C1)[C@H](c1ccc(C#Cc3cccnc3)cc1)[C@@H]2CO`?
Pf Dd2 growth: -24.8; T cruzi growth-1: 109.6*; GASC1 inh: -3.0; T cruzi growth-2: 70.1; T cruzi growth-3: -15.4; 3T3 cytotox: -0.1; NIH3T3 tox 2: 7.2

How did CCn1c(SCC(=O)Nc2ccccc2F)nnc1-c1cccc(N)c1 do in these assays?
IDH1 R132H inh: 0.3

How did C[C@@H]1CN([C@@H](C)CO)S(=O)(=O)c2ccc(C#CC3CC3)cc2O[C@@H]1CN(C)C(=O)C1CCC1 do in these assays?
Pf Dd2 growth: 12.5; T cruzi growth-1: 65.5; GASC1 inh: 1.2

How did O=C(C[C@H]1C[C@@H]2c3cc(NC(=O)c4cccnc4)ccc3O[C@@H]2[C@@H](CO)O1)NCCc1ccccc1 do in these assays?
Pf Dd2 growth: -30.5; T cruzi growth-1: 128.7*; IDH1 R132H inh: -1.5; GASC1 inh: 0.5; T cruzi growth-2: 0.4; T cruzi growth-3: -1.8; 3T3 cytotox: -29.6; NIH3T3 tox 2: -10.5

How did C[C@@H]1CN([C@@H](C)CO)C(=O)c2cc(NC(=O)C3CCCCC3)ccc2O[C@@H](C)CCCCO[C@H]1CN(C)Cc1ccccc1 do in these assays?
Pf Dd2 growth: -63.5; T cruzi growth-1: 108.7*; GASC1 inh: 0.3; T cruzi growth-2: 108.0*; T cruzi growth-3: 84.7; 3T3 cytotox: -17.8; NIH3T3 tox 2: 45.2*

What do the screens show for `CCCNC(=O)N(C)C[C@H]1Oc2cc(-c3cccnc3)ccc2S(=O)(=O)N([C@@H](C)CO)C[C@@H]1C`?
Pf Dd2 growth: -1.0; T cruzi growth-1: inconclusive; IDH1 R132H inh: 0.5; GASC1 inh: -0.5; T cruzi growth-2: inconclusive; T cruzi growth-3: 76.7; 3T3 cytotox: 14.7; NIH3T3 tox 2: 6.2

How did CC(C)CC#Cc1ccc2c(c1)O[C@H](CN(C)C(=O)Nc1ccccc1F)[C@@H](C)CN([C@H](C)CO)S2(=O)=O do in these assays?
Pf Dd2 growth: -48.7; T cruzi growth-1: 91.7*; IDH1 R132H inh: -0.2; GASC1 inh: 1.6; T cruzi growth-2: 107.4*; T cruzi growth-3: 38.6; 3T3 cytotox: 10.7; NIH3T3 tox 2: 67.8*

Results for COc1cccc(-c2ccc([C@H]3[C@H](CO)N4CCCCN(C(=O)NC(C)C)C[C@@H]34)cc2)c1 ?
Pf Dd2 growth: 22.5; T cruzi growth-1: 108.2*; GASC1 inh: -1.5; T cruzi growth-2: 109.7*; T cruzi growth-3: 81.1; 3T3 cytotox: 37.1*; NIH3T3 tox 2: 31.2*
